Source: PubChem BioAssay
Only some compounds are listed: those with a hit (about 1.4% of all), similar ones and a draw of the others.
NR2E3 ag-1: NR2E3 (human) agonism. AID 2300. inhibition of corepressor binding, % at 4.78 µM. hit rate 0.12% among 320,000. GST-NR2E3/biotin-RetCOR TR-FRET, 1536-well. Q9Y5X4;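 active means percent inhibition above the cutoff of mean plus 3 SD of all tested compounds, set per screening campaign, cut at about 20% in these data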;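 further: 0% = DMSO wells and 100% = biotin wells as full block of FRET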
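Format: 1536-well format; test system: GST-NR2E3 and biotin-RetCOR proteins; read-out basis: percent inhibition of TR-FRET ratio; timing: 5 h incubation at 4 °C; detection: time-resolved FRET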
NR2E3 ag-2: activates human NR2E3 receptor. CHO-S Gal4-NCOR/VP16-NR2E3 two-hybrid, luciferase. inhibition of corepressor binding, % at 3.98 µM. AID 602229. hit rate 0.35% among 360,000;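 active means inhibition above the mean of all tested compounds plus 3 SD, cut at about 70% in these data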;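 further: 0% = DMSO with NR2E3 transfected cells and 100% = cells lacking NR2E3 construct; higher means lower luciferase signal from less NR2E3 corepressor binding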
NR1D1 modulator: modulates human Rev-erb alpha binding to DNA. Rev-erbα–FITC-DNA binding, fluorescence polarization, 90 min. P20393. activity, % at 10 µM. hit rate 0.79% among 370,000. AID 1259318;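 active means activity above about 14%, limit read from the data; passing the limit was not always enough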;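 further: 0% = DMSO wells with 35 nM protein and 100% = DMSO wells with 750 nM protein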
Target sequence (P20393 whole entry, looked up): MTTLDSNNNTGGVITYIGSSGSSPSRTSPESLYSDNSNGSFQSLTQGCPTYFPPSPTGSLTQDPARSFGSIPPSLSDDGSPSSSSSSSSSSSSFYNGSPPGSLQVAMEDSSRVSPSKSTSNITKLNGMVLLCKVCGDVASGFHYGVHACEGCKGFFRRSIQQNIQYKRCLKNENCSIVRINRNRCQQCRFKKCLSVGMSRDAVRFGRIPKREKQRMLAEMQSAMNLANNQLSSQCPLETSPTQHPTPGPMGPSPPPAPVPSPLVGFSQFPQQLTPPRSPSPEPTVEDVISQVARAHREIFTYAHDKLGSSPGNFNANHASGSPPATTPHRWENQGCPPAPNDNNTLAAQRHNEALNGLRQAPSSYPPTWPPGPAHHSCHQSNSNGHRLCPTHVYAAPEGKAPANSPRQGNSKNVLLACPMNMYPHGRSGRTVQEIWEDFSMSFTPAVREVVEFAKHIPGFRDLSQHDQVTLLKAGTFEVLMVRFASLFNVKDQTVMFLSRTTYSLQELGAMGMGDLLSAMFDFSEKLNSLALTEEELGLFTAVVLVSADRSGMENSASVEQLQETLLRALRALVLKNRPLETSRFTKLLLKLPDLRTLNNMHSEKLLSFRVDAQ
PG9 binder: PG9 antibody binding by small molecule; inhibition, % at 6.7 µM; TR-FRET gp120-PG9 antibody binding; AID 624416; hit rate 0.43% among 360,000; in the data active means inhibition above about 8.5%
NR2E3 ag conf: NR2E3 agonism confirmed in two-hybrid assay | shares compounds with NR2E3 ag-2 | hit rate 51% among 2,300 | AID 624378 | CHO-S mammalian two-hybrid NR2E3-NCOR, luciferase luminescence | inhibition, % at 3.98 µM;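 active means average inhibition above a cutoff equal to the mean inhibition of all tested compounds plus one SD, cut at about 70% in these data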;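 further: 0% = DMSO in NR2E3 cells and 100% = DMSO in cells lacking NR2E3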
VP16 counter: counter-screen for NR2E3 agonists: GAL4-VP16 reporter inhibitors | CHO-S GAL4-VP16 luciferase reporter, luminescence | shares compounds with NR2E3 ag-2 | hit rate 29% among 2,300 | AID 624379 | inhibition, % at 3.98 µM;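 active means mean inhibition above a cutoff equal to the average over all tested compounds plus one standard deviation, cut at about 70% in these data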;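 further: luciferase from a UAS reporter driven by GAL4-VP16 transactivation; 0% = DMSO with VP16-transfected cells and 100% = DMSO with cells lacking VP16; higher means less reporter light so more repression of VP16 activity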
Active calls of the source: *; / = no result given.

SMILES	NR2E3 ag-1	NR2E3 ag-2	NR1D1 modulator	PG9 binder	NR2E3 ag conf	VP16 counter
N=c1c2c(ccn1CCCc1ccccc1)Oc1ccc3ccccc3c1C2c1ccccc1 (stereo unspecified)	/	/	8.9	/	/	/
CN(Cc1nccs1)C(=O)c1cc(COc2cccc3cnccc23)on1	-1.6	94.0*	4.5	0.1	80.9*	75.5*
O=C(Nc1cccc(C(F)(F)F)c1)C1CCN(S(=O)(=O)c2ccc(N3CCCC3=O)cc2)CC1	4.7	84.7*	-3.8	-1.5	90.3*	67.6
Cc1ccc(C)c(S(=O)(=O)Nc2ccccc2C(=O)Nc2cc(C)on2)c1	-0.5	48.7	1.0	1.5	64.7	37.5
CN1CCCN(S(=O)(=O)c2ccc3c(c2)n(C)c(=O)c(=O)n3C)CC1	/	/	3.7	/	/	/
COc1ccc(S(=O)(=O)N2CCOC2CNC(=O)C(=O)NCc2ccc(F)cc2)cc1OC (stereo unspecified)	2.4	48.9	-1.3	-0.9	9.9	11.8
Cc1ccc(/C=C2\SC(=S)N(CCCC(=O)Nc3ccc(O)cc3)C2=O)cc1	2.0	77.8*	0.0	-0.3	-2.7	62.6
COc1ccc(C(C)=O)cc1CC1(C)C(=O)Nc2ccc(-c3ccccc3OC)cc21 (stereo unspecified)	/	1.2	0.6	-0.3	/	/
Cc1cccc(C)c1OCc1cccc(C2Nc3ccccc3C(=O)N2Cc2ccco2)c1 (stereo unspecified)	/	/	11.3	/	/	/
N#C/C(=C\c1ccc(Sc2nc3ccccc3[nH]2)o1)c1ccccc1	-2.1	73.5*	1.4	-3.1	82.1*	55.7
COc1ccc(NC(=O)c2cccs2)cn1	1.3	-16.1	-0.6	-1.6	/	/
CC12CCC(C(=O)N(CSC(=S)N/N=C\c3ccccc3O)C1=O)C2(C)C (stereo unspecified)	4.4	90.7*	3.9	-1.7	-8.1	-37.9
Nc1nc(=S)c2ncn(C3OC(CO)C(O)C3O)c2[nH]1 (stereo unspecified)	3.6	57.2	-22.2	0.1	37.0	5.0
O=C(NCCCSc1ccccc1)c1cc(Cl)ccc1O	/	77.5*	0.7	-1.8	98.8*	87.3*
COC(=O)[C@H](CC(C)C)N(Cc1cn(Cc2ccccc2)nn1)S(=O)(=O)c1ccc(F)cc1Br	/	/	-4.0	/	/	/
CCOC(=O)CC(=O)CSc1nc2ccc(C)cc2cc1C#N	6.5	-127.8	2.0	-12.1	/	/
CC(C)(C)c1ccc(-c2noc(CCC(=O)NCC3CCCO3)n2)cc1 (stereo unspecified)	2.5	83.0*	0.7	0.0	72.6*	69.5
O=C(CCCN1C(=O)/C(=C/c2ccccc2Cl)SC1=S)NCCCN1CCOCC1	2.1	77.7*	-6.6	-3.0	-18.3	63.0
CCOC(=O)C1CCCN(S(=O)(=O)c2cc3c(cc2Br)CCN3C(=O)CC)C1 (stereo unspecified)	/	/	-3.4	/	/	/
Cc1cccc(NC(=O)N2CCC(N(C)CCC(C)C)CC2)c1	/	/	0.7	/	/	/
COc1ccccc1CNc1nc(NCc2ccccc2OC)c2sccc2n1	/	75.1*	7.0	0.5	75.0*	57.3
Oc1c(Cl)cc(Cl)c(Cl)c1CN1CCOCC1	/	-19.1	5.0	-0.8	/	/
COc1ccc(CCN(C)C(=O)c2cccc(S(=O)(=O)N3CCN(c4ccc(F)cc4)CC3)c2)cc1OC	/	61.0	5.2	-0.8	61.0	47.0
COC(=O)[C@]12C[C@H](CC(=O)N3CCCCC3)C(=O)N(Cc3ccco3)C1=C[C@H](C(C)(C)C)O[C@@H]2C	/	/	4.9	/	/	/
COC(=O)[C@]12C[C@H](CC(=O)N3CCSCC3)C(=O)N(Cc3ccc(Cl)cc3Cl)C1=C[C@H](C1CCCC1)O[C@@H]2C	/	/	2.0	/	/	/
CCOc1ccc(-n2c(SCC(=O)Nc3cccc4ccccc34)nnc2-c2ccco2)cc1	/	/	-3.2	/	/	/
Cc1nn(C(C)(C)C)c(C)c1/C=N/OC(=O)Nc1ccc(Cl)cc1	-1.4	97.1*	-3.2	1.1	-3.0	90.6*
COC(=O)[C@H](CC(C)C)N(CCCc1cn(Cc2ccccc2)nn1)S(=O)(=O)c1ccc(F)cc1Br	/	/	3.4	/	/	/
O=S1(=O)c2c(cccc2N2CCSCC2)Oc2ccccc2CN1Cc1cn(Cc2ccc(Cl)cc2)nn1	/	/	-1.4	/	/	/
CC(C)(N[C@@H](Cc1ccccc1)C(=O)NCCCc1ccccc1)C(=O)NCc1ccccc1	/	/	-0.3	/	/	/
